Legend:
[1] = target: T1, 5-hydroxytryptamine receptor 2A (Homo sapiens, UniProt P28223); assay: Affinity against 5-hydroxytryptamine 2A receptor (D) labeled with [125I]DOI.
[2] = target: T1, 5-hydroxytryptamine receptor 2A; assay: Affinity against 5-hydroxytryptamine 2A receptor (K) labeled with [3H]ketanserin.
[3] = target: T2, 5-hydroxytryptamine receptor 2C (Rattus norvegicus, UniProt P08909); assay: Affinity against 5-hydroxytryptamine 2C receptor in J1 cells transfected with the rat 5-HT2C gene labeled with [3H]mesulergine.; type: cell-based
T2 sequence (P08909 whole entry): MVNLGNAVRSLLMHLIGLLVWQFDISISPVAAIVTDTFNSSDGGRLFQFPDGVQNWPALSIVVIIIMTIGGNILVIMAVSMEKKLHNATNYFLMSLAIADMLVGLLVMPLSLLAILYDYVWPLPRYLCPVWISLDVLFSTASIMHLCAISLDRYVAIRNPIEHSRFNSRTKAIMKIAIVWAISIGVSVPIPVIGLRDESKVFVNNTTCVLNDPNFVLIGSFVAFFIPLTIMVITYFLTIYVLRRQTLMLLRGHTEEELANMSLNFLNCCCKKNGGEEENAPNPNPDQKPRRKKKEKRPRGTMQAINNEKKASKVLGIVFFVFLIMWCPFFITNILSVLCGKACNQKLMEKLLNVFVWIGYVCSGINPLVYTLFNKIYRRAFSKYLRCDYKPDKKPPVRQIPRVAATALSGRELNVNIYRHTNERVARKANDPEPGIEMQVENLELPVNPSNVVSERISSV
Method in brief: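 Homogenates of J1 cells carrying the rat 5-HT1C (5-HT2C) gene, labeled with [3H]mesulergine. Competing drug and radioligand incubated at 37 °C for 30 min, then filtered through glass-fiber filters and counted by liquid scintillation. Ki given as mean and SEM of at least two experiments, each done in triplicate.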

[4] = The compound evaluated for its receptor selectivity 5-HT2C receptors versus [125I]- DOI- labeled receptors
[5] = Receptor selectivity [3H]- ketanserin-labeled receptors versus [125I]- DOI-labeled receptors.
[6] = The compound evaluated for its receptor selectivity at [125I]- DOI- labeled receptors versus [3H]- ketanserin- labeled receptors,
Method in brief: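 […] 5-HT2A receptors expressed in transfected GF6 cells, labeled in separate assays with [3H]ketanserin or [125I]DOI. Homogenates were incubated with radioligand and competing drug for 30 min at 37 °C, then filtered through glass-fiber filters and counted by liquid scintillation. Ki values are the mean and SEM of at least two experiments, each run in triplicate.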

T1 sequence (P28223 whole entry): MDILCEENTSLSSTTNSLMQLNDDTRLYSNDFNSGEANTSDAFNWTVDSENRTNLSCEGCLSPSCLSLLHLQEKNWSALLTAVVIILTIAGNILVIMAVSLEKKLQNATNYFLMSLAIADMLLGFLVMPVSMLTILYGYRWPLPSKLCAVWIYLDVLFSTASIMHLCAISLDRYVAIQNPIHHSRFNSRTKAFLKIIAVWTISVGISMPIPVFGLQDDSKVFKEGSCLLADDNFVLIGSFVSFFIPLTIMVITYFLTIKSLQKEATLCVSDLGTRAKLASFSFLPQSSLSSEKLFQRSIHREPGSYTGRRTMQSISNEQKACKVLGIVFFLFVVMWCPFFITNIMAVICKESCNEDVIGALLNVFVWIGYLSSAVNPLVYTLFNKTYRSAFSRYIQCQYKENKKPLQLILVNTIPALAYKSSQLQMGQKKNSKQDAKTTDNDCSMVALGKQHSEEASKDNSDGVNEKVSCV

Compound | Ki [1] | Ki [2] | Ki [3] | Ratio [4] | Ratio [5] | Ratio [6]
COc1ccc2[nH]cc(CCNCc3ccc(F)cc3)c2c1 | 40 nM | 480 nM | 3530 nM | 88 | 10 | 
COc1ccc2[nH]cc(CCNCc3ccc(C)cc3)c2c1 | 30 nM | 110 nM | 1230 nM | 40 | 4 | 
COc1cc(CCNCc2ccccc2)c(OC)cc1Br | 0.3 nM | 16 nM | 90 nM | 300 | 53 | 
COc1cc(CCN2CCCCC2)c(OC)cc1Br | 154 nM | 895 nM | 2530 nM | 16 | 6 | 
COc1cc(CCNCc2ccc(I)cc2)c(OC)cc1Br | 0.4 nM | 22 nM | 165 nM | 410 | 55 | 
CNCCc1c[nH]c2ccc(OC)cc12 | 4.1 nM | 450 nM | 840 nM |  |  | 110
COc1ccc2[nH]cc(CCNCc3ccc(I)cc3)c2c1 | 120 nM | 400 nM | 1770 nM | 15 | 3 | 
COc1ccc2[nH]cc(CCNCCCCc3ccccc3)c2c1 | 13 nM | 22 nM | 1500 nM | 115 | 2 | 
COc1ccc2[nH]cc(CCN3CCCCC3)c2c1 | 230 nM | 160 nM | > 10000 nM |  |  | 
COc1ccc2[nH]cc(CCNCc3ccccc3)c2c1 | 5.3 nM | 55 nM | 370 nM | 70 | 10 | 
COc1ccc(CNCCc2c[nH]c3ccc(OC)cc23)cc1 | 16 nM | 100 nM | 1180 nM | 74 | 6 | 
COc1cc(CCNCCCc2ccccc2)c(OC)cc1Br | 23 nM | 84 nM | 310 nM | 13 | 4 | 
COc1cc(CCNCCCCc2ccccc2)c(OC)cc1Br | 27 nM | 100 nM | 695 nM | 26 | 4 | 
COc1ccc2[nH]cc(CCNCc3ccc([N+](=O)[O-])cc3)c2c1 | 140 nM | 4260 nM | 9970 nM | 70 | 30 | 
COc1cc(CCN(C)C)c(OC)cc1Br | 16 nM | 420 nM | 480 nM | 30 | 26 | 
COc1cc(CCNCc2ccc(N)cc2)c(OC)cc1Br | 16 nM | 50 nM | 1020 nM | 64 | 3 | 
COc1cc(CCNCc2ccc(C)cc2)c(OC)cc1Br | 14 nM | 23 nM | 225 nM | 16 | 2 | 
CCNCCc1c[nH]c2ccc(OC)cc12 | 7.2 nM | 930 nM | 2680 nM |  |  | 130
COc1ccc2[nH]cc(CCNCCCc3ccccc3)c2c1 | 10 nM | 50 nM | 165 nM | 16 | 5 | 
COc1cc(CCNCc2ccc([N+](=O)[O-])cc2)c(OC)cc1Br | 58 nM | 290 nM | 1220 nM | 21 | 5 | 
COc1cc(CCN)c(OC)cc1Br | 1 nM | 34 nM |  |  |  | 
COc1ccc2[nH]cc(CCNCc3ccc(Br)cc3)c2c1 | 0.1 nM | 5.2 nM | 100 nM | 1000 | 52 | 
COc1cc(CCNCc2ccc(F)cc2)c(OC)cc1Br | 3.4 nM | 30 nM | 360 nM | 80 | 7 | 
COc1ccc2[nH]cc(CCNCc3ccc(N)cc3)c2c1 | 105 nM | 475 nM | 6700 nM | 64 | 5 | 
COc1cc(CCNCc2ccc(Br)cc2)c(OC)cc1Br | 0.4 nM | 1.6 nM | 48 nM | 120 | 4 | 
COc1cc(CCNCc2ccc(Cl)cc2)c(OC)cc1Br | 15 nM | 110 nM | 715 nM | 48 | 7 | 
COc1ccc(CNCCc2cc(OC)c(Br)cc2OC)cc1 | 13 nM | 16 nM | 215 nM | 17 | 1 | 
CNCCc1cc(OC)c(Br)cc1OC | 2.9 nM | 380 nM | 100 nM | 34 | 130 | 
CCNCCc1cc(OC)c(Br)cc1OC | 40 nM | 330 nM | 1930 nM | 48 | 8 | 
COc1ccc2[nH]cc(CCNCc3ccc(Cl)cc3)c2c1 | 105 nM | 565 nM | 4390 nM | 42 | 5 | 
